Assay results published in publication PMC11252475 (Acta Pharmaceutica Sinica. B, 2024).

Experiments:
NaV1.5 = NaV1.5 (Homo sapiens, UniProt Q14524); experiment: Cell membrane chromatography; type: binding; conditions: capacity factor k′; reflects potential cardiac toxicity; k′ < 0 labeled as 0
rats [1] = experiment: Cutaneous trunci pinprick model; type: in vivo, rat; conditions: 62.3 mmol/L
Method in brief: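 Male SD rats under 1%–3% isoflurane had about 6 cm × 6 cm of back shaved, swabbed with alcohol and split into four areas. Test compound (62.3 mmol/L) was given by s.c. infiltration. Pinprick scored 1 for no response and 0 for response. Duration ran from onset to expiration, expressed as mean-score MPE. Effective block was ≥50% MPE; complete block was 100% MPE.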

rats [2] = experiment: Sciatic nerve block model; type: in vivo, rat; conditions: 62.3 mmol/L near sciatic nerve; for motor block duration: extensor postural thrust; for duration of effective sensory blockade: hotplate test
Method in brief: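 Test compound (62.3 mmol/L) was injected near the sciatic nerve. Hind limbs were tested every 30 min until back to pre-test baseline. Sensory: paw withdrawal latency on a 55 °C hotplate, timed by stopwatch. Motor: extensor postural thrust in grams on a digital balance. Recovery was 50% of baseline.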

rats [3] = experiment: CFA-induced chronic plantar inflammatory pain model; type: in vivo, rat; conditions: 62.3 mmol/L, 0.2 mL subcutaneous at swollen foot
Method in brief: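 Male SD rats (6–8 weeks, 250–300 g) under 1%–3% isoflurane had CFA injected into the right foot. Test compound (62.3 mmol/L, 0.2 mL) or equal-volume saline was given s.c. at the swollen site. Electronic von Frey stimulation to the side of the foot every 10 min after onset. Anesthesia failed when the value fell to half the limb-weight-to-baseline difference or below.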

rats [4] = experiment: Plantar incisional pain model; type: in vivo, rat; conditions: 0.2 mL near incision
Method in brief: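 Rats with a plantar incision received test compound or saline, 0.2 mL, near the incision. Local anesthesia was assessed by von Frey stimulation of the lateral sole.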

[5] = tested on: NaV currents in rat dorsal root ganglion (DRG) neurons; experiment: Whole-cell patch clamp, sodium current in DRG neurons; type: cell-based; conditions: F-11 rat/mouse fusion cell line, DRG neuron, read-out: IC50 sodium current
Method in brief: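 Male rat DRG neurons (180–200 g donors) were dissociated with collagenase IV (2 mg/mL) then trypsin (10 mg/mL) for 30 min, plated on poly-L-lysine and grown in Neurobasal with FBS and B27. Whole-cell voltage clamp used 3–4 MΩ electrodes. I/V steps ran from −90 to +40 mV in 10 mV increments, 50 ms each.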

[6] = Systemic toxicity, intravenous; conditions: ICR, mouse, in vivo
[7] = Systemic toxicity, subcutaneous injection; type: in vivo, rat; conditions: Sprague-Dawley, rat, in vivo, sc
SD rats = experiment: Systemic toxicity, subcutaneous injection; type: in vivo, rat; conditions: TI = LD50/ED50, s.c.
rats [8] = experiment: Gingival incision pain model; type: in vivo, rat
Method in brief: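 Oral pain models in rats under 1%–3% isoflurane, with test compound given as local anesthetic. Food intake and body-weight change were measured on a precision balance over 24 h. Facial grooming was video-recorded for 1 h after dosing.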

Chain of NaV1.5 (Q14524 whole entry): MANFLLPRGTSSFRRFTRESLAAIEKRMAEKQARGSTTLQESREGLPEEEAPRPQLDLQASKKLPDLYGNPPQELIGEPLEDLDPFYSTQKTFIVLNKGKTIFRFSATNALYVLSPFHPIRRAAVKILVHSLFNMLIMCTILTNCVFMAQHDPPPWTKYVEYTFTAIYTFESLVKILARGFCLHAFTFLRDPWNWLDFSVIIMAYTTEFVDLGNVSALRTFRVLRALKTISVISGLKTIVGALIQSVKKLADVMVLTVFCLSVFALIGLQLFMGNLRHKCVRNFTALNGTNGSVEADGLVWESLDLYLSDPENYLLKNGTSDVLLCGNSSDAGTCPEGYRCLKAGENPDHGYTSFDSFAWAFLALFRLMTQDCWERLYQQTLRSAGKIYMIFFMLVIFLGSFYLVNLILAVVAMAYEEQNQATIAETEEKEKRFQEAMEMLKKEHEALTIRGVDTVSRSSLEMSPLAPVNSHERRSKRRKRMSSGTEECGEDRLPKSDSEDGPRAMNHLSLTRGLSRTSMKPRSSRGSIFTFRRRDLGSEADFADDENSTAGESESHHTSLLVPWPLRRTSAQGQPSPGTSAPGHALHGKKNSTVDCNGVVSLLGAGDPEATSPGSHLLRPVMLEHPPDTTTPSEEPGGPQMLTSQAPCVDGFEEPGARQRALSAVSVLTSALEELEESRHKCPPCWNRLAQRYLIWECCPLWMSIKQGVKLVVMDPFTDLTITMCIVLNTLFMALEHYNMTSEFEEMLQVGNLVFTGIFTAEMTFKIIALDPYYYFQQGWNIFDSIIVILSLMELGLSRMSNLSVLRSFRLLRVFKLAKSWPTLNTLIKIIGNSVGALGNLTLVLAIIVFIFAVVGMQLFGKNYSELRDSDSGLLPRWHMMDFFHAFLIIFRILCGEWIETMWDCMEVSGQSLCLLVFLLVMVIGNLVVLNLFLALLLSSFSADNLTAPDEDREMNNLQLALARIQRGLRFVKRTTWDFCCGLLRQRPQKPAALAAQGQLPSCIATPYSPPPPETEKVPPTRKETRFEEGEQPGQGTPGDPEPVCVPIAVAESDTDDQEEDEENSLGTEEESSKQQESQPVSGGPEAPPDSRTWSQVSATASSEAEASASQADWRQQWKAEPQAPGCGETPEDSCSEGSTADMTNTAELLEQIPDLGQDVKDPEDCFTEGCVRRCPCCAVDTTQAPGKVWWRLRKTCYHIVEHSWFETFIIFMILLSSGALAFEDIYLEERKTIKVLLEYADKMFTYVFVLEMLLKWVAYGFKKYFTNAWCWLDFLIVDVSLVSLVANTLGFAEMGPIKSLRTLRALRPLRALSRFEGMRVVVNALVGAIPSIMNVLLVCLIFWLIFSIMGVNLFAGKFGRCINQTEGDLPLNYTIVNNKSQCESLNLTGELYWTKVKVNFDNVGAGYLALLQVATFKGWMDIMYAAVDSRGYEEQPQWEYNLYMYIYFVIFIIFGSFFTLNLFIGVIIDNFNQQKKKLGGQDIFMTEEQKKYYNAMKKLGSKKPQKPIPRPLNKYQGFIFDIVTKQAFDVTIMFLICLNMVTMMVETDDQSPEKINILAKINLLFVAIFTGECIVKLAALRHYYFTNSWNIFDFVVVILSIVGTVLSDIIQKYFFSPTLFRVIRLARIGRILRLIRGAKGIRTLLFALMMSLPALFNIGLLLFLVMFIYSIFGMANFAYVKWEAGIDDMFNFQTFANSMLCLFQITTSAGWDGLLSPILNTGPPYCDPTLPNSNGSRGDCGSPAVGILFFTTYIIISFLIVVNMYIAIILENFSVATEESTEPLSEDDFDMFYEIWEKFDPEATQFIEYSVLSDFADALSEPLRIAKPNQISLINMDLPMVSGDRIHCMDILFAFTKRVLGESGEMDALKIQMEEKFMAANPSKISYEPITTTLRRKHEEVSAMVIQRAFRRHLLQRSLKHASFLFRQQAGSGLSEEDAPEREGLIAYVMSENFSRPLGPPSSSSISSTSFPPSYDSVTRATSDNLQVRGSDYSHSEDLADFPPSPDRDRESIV

| SMILES | k′ NaV1.5 (NaV1.5) | further results |
| --- | --- | --- |
| CCCNC(C)C(=O)Nc1c(C)csc1C(=O)OC (stereo not shown) [AT, Methyl 4-methyl-3-(2-(propylamino)propanamido)thiophene-2-carboxylate, reference compound] | 63 | subcutaneous infiltration duration (rats [1]): 120 min; motor block duration (rats [2]): 90 min; duration of action (anesthesia) under CFA-induced chronic inflammation (rats [3]): 30 min; anesthesia result in acute inflammation model through plantar incision (rats [4]): underperformed; IC50 [5]: 71.2 ± 3.06 µM; LD50 [6]: 38.3 mg/kg; LD50 at 24 h [7]: 598 mg/kg; TI (SD rats): 125.83; face grooming frequency (rats [8]): significantly lowered |
| COC(=O)c1scc(C)c1NC(=O)C(C)N1CCNCC1 (stereo not shown) [AT-1, methyl 4-methyl-3-(2-(piperazin-1-yl)propanamido)thiophene-2-carboxylate] | 80.8 | subcutaneous infiltration duration (rats [1]): 240 min |
| COC(=O)c1scc(C)c1NC(=O)C(C)N1CCN(C)C(C)C1 (stereo not shown) [AT-2, Methyl 3-(2-(3,4-dimethylpiperazin-1-yl)propanamido)-4-methylthiophene-2-carboxylate] | 92 | – |
| COC(=O)c1scc(C)c1NC(=O)C(C)N1CCCCC1 (stereo not shown) [AT-3, Methyl 4-methyl-3-(2-(piperidin-1-yl)propanamido)thiophene-2-carboxylate] | 1.1 | – |
| COC(=O)c1scc(C)c1NC(=O)C(C)N1CC(C)CC(C)C1 (stereo not shown) [AT-4, Methyl 3-(2-(3,5-dimethylpiperidin-1-yl)propanamido)-4-methylthiophene-2-carboxylate] | 71.2 | – |
| COC(=O)c1scc(C)c1NC(=O)C(C)N1CCOCC1 (stereo not shown) [AT-5, Methyl 4-methyl-3-(2-morpholinopropanamido)thiophene-2-carboxylate] | 18.4 | – |
| COC(=O)c1scc(C)c1NC(=O)C(C)N1CCOCC1C (stereo not shown) [AT-6, Methyl 4-methyl-3-(2-(3-methylmorpholino)propanamido)thiophene-2-carboxylate] | 28 | – |
| COC(=O)c1scc(C)c1NC(=O)C(C)N1C(C)COCC1C (stereo not shown) [AT-7, Methyl 3-(2-(3,5-dimethylmorpholino)propanamido)-4-methylthiophene-2-carboxylate] | 24 | – |
| COC(=O)c1scc(C)c1NC(=O)C(C)N1CC(C)OC(C)(C)C1 (stereo not shown) [AT-8, Methyl 4-methyl-3-(2-(2,2,6-trimethylmorpholino)propanamido)thiophene-2-carboxylate] | 36.8 | – |
| COC(=O)c1scc(C)c1NC(=O)C(C)N1CCSCC1 (stereo not shown) [AT-9, Methyl 4-methyl-3-(2-thiomorpholinopropanamido)thiophene-2-carboxylate] | 48.6 | – |
| COC(=O)c1scc(C)c1NC(=O)C(C)N1CCS(=O)(=O)CC1 (stereo not shown) [AT-10, Methyl 3-(2-(1,1-dioxidothiomorpholino)propanamido)-4-methylthiophene-2-carboxylate] | 0 | – |
| COC(=O)c1scc(C)c1NC(=O)C(C)N1CCN(C)CC1 (stereo not shown) [AT-11, Methyl 4-methyl-3-(2-(4-methylpiperazin-1-yl)propanamido)thiophene-2-carboxylate] | 8 | subcutaneous infiltration duration (rats [1]): 260 min |
| CCN1CCN(C(C)C(=O)Nc2c(C)csc2C(=O)OC)CC1 (stereo not shown) [AT-12, Methyl 3-(2-(4-ethylpiperazin-1-yl)propanamido)-4-methylthiophene-2-carboxylate] | 1.2 | – |
| COC(=O)c1scc(C)c1NC(=O)C(C)N1CCN(C(C)C)CC1 (stereo not shown) [AT-13, Methyl 3-(2-(4-isopropylpiperazin-1-yl)propanamido)-4-methylthiophene-2-carboxylate] | 23.2 | subcutaneous infiltration duration (rats [1]): 275 min; motor block duration (rats [2]): 140 min; duration of effective sensory blockade (rats [2]): 145 min; anesthesia result in acute inflammation model through plantar incision (rats [4]): improved results |
| COC(=O)c1scc(C)c1NC(=O)C(C)N1CCN(CC2CC2)CC1 (stereo not shown) [AT-14, Methyl 3-(2-(4-(cyclopropylmethyl)piperazin-1-yl)propanamido)-4-methylthiophene-2-carboxylate] | 22 | – |
| COC(=O)c1scc(C)c1NC(=O)C(C)N1CCN(C(C)(C)C)CC1 (stereo not shown) [AT-15, Methyl 3-(2-(4-(tert-butyl)piperazin-1-yl)propanamido)-4-methylthiophene-2-carboxylate] | 116.4 | subcutaneous infiltration duration (rats [1]): 205 min; motor block duration (rats [2]): 210 min; duration of effective sensory blockade (rats [2]): 190 min |
| CCCN1CCN(C(C)C(=O)Nc2c(C)csc2C(=O)OC)CC1 (stereo not shown) [AT-16, Methyl 4-methyl-3-(2-(4-propylpiperazin-1-yl)propanamido)thiophene-2-carboxylate] | 42.4 | – |
| COC(=O)c1scc(C)c1NC(=O)C(C)N1CCN(c2ccccc2)CC1 (stereo not shown) [AT-18, Methyl 4-methyl-3-(2-(4-phenylpiperazin-1-yl)propanamido)thiophene-2-carboxylate] | 57.8 | – |
| COC(=O)c1scc(C)c1NC(=O)C(C)N1CCN(CCO)CC1 (stereo not shown) [AT-19, Methyl 3-(2-(4-(2-hydroxyethyl)piperazin-1-yl)propanamido)-4-methylthiophene-2-carboxylate] | 92 | – |
| COCCN1CCN(C(C)C(=O)Nc2c(C)csc2C(=O)OC)CC1 (stereo not shown) [AT-20, Methyl 3-(2-(4-(2-methoxyethyl)piperazin-1-yl)propanamido)-4-methylthiophene-2-carboxylate] | 92 | – |
| COC(=O)c1scc(C)c1NC(=O)CN1CCN(C(C)C)CC1 [AT-21, Methyl 3-(2-(4-isopropylpiperazin-1-yl)acetamido)-4-methylthiophene-2-carboxylate] | 5.8 | subcutaneous infiltration effect compared with AT (rats [1]): fewer effects than AT |
| CCC(C(=O)Nc1c(C)csc1C(=O)OC)N1CCN(C(C)C)CC1 (stereo not shown) [AT-22, Methyl 3-(2-(4-isopropylpiperazin-1-yl)butanamido)-4-methylthiophene-2-carboxylate] | 21.4 | subcutaneous infiltration duration (rats [1]): 260 min; motor block duration (rats [2]): 240 min; duration of effective sensory blockade (rats [2]): 220 min |
| COCCN(CCOC)C(C)C(=O)Nc1c(C)csc1C(=O)OC (stereo not shown) [AT-23, Methyl 3-(2-(bis(2-methoxyethyl)amino)propanamido)-4-methylthiophene-2-carboxylate] | 43.6 | – |
| CCN(CCO)C(C)C(=O)Nc1c(C)csc1C(=O)OC (stereo not shown) [AT-24, Methyl 3-(2-(ethyl(2-hydroxyethyl)amino)propanamido)-4-methylthiophene-2-carboxylate] | 27.6 | – |
| COC(=O)c1scc(C)c1NC(=O)C(C)N(CCO)CCO (stereo not shown) [AT-25, Methyl 3-(2-(bis(2-hydroxyethyl)amino)propanamido)-4-methylthiophene-2-carboxylate] | 12.1 | – |
| COC(=O)c1scc(C)c1NC(=O)C(C)NCCN1CCOCC1 (stereo not shown) [AT-26, Methyl 4-methyl-3-(2-((2-morpholinoethyl)amino)propanamido)thiophene-2-carboxylate] | 72.4 | – |
| CCCNC(C)C(=O)Nc1c(C)csc1C(=O)OCC (stereo not shown) [AT-27, Ethyl 4-methyl-3-(2-(propylamino)propanamido)thiophene-2-carboxylate] | 0.6 | – |
| CCCNC(C)C(=O)Nc1c(C)csc1C(=O)OCCC (stereo not shown) [AT-28, Propyl 4-methyl-3-(2-(propylamino)propanamido)thiophene-2-carboxylate] | 38 | – |
| CCCCOC(=O)c1scc(C)c1NC(=O)C(C)NCCC (stereo not shown) [AT-29, Butyl 4-methyl-3-(2-(propylamino)propanamido)thiophene-2-carboxylate] | 35 | – |
| CCCNC(C)C(=O)Nc1c(C)csc1C(=O)OCC(C)C (stereo not shown) [AT-30, Isobutyl 4-methyl-3-(2-(propylamino)propanamido)thiophene-2-carboxylate] | 105.4 | – |
